Compounds with a hit are over-represented: about 5.3% of the library has one in this group of screens.
Cav3 T inh: human Cav3.2 channel inhibition, primary screen; 100,000 compounds, 4% hits; Cav3.2-expressing cells, Fluo-4 calcium fluorescence FDSS; active compounds read low; B-score at 10 µM; O95180;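 active = single-dose well whose peak fluorescence ratio is a statistical outlier from its plate by either plate-standardised score or position-corrected B-score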
PLK1 kinase inh: blocks human PLK1 kinase activity. P53350. recombinant PLK1 kinase, TR-FRET peptide phosphorylation. inhibition, % at 10 µM. 97,000 compounds, 0.53% hits;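 active = inhibition of 50% or more in the single-concentration screen; inactive = inhibition below 50%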;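 note: 0% = DMSO max control and 100% = H-89 dihydrochloride min control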
EphB4 ephrin blk: blocks human EphB4 binding to ephrin-B2 | inhibition, % at 7 µM | EphB4 LBD / TNYL-RAW-Alexa532 peptide, fluorescence polarization | 97,000 compounds, 0.15% hits;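 active = inhibition above the screen-wide mean inhibition plus 3 SD, cut at about 15% in these data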;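 note: 0% = DMSO wells and 100% = excess unlabeled TNYL-RAW peptide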
Rev-RRE block: HIV Rev-RRE protein-RNA interaction inhibition; P05866; Rev peptide-RRE RNA binding, FRET; inhibition, % at 8 µM; 97,000 compounds, 0.79% hits; AID 704;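 active = inhibition above the screen-wide mean plus 3 SD, cut at about 35% in these data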;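 note: 0% = median DMSO wells and 100% = median Neomycin B control wells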
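Assay system: Labelled RRE RNA duplex and labelled Rev peptide | Times: 5 min preincubation and 15 min binding, 25 °C | Detection: FRET, ex 480 nm, em 540 and 671 nm | Evaluation: % inhibition of FRET ratio versus controls | Benchmarks: DMSO wells as 0% and neomycin B wells as 100% inhibition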
Plk1 PBD FP: blocks phosphopeptide binding to human Plk1 polo box domain | P53350 | Plk1 PBD phosphopeptide binding, fluorescence polarization | inhibition, %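 (tested at about 20 µM)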 | 97,000 compounds, 0.13% hits; in the data active = inhibition above about 34%, passing the limit was not always enough
FAK blocker: inhibitors of human focal adhesion kinase | inhibition, %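 (tested at 7 µM)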 | biochemical FAK kinase activity assay | Q05397 | 97,000 compounds, 0.84% hits; in the data active = inhibition above about 19%;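 note: 0% = DMSO and 100% = reference compound high control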
Target sequence (Q05397 whole entry, looked up): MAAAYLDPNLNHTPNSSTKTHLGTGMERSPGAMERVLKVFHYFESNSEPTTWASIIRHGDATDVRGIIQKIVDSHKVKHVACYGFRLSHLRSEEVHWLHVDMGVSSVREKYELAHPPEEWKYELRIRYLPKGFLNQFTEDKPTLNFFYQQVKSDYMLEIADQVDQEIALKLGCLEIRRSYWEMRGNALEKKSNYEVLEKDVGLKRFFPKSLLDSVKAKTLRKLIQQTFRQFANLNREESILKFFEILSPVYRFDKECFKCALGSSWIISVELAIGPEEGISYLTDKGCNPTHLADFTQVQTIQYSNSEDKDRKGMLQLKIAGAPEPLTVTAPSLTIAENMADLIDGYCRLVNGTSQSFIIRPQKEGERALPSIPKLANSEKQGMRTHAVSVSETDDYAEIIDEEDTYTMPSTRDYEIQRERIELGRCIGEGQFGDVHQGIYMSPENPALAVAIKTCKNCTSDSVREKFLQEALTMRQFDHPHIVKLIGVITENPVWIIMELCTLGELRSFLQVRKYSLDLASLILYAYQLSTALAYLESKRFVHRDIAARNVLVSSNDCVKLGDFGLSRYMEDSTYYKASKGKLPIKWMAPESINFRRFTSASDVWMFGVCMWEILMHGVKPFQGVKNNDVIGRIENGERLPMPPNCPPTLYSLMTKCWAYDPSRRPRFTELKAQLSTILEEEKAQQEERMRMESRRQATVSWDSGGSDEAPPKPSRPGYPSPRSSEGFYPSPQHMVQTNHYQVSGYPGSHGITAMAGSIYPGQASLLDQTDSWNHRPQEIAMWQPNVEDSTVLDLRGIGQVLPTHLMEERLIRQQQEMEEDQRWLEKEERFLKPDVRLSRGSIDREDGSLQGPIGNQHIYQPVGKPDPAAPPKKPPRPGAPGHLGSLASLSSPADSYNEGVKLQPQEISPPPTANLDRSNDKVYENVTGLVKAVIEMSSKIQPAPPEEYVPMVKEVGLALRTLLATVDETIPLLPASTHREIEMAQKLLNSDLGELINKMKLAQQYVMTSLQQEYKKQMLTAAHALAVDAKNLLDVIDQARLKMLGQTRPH
Numbers without * were called inactive; . = no result given; [ ] = another dose, or the depositor's remark.

SMILES | Cav3 T inh | PLK1 kinase inh | EphB4 ephrin blk | Rev-RRE block | Plk1 PBD FP | FAK blocker
O=C(Cc1cccs1)Nc1nnc(CCc2ccccc2)s1 | 0.0517 | -4.3 | -1.5 | 10.5 | -20.5 | 0.7
CC(C)(C)CC(C)(C)NCC(O)COc1ccc2c(c1)CCC2 (centres undefined) | -8.32* | -5.9 | -4.2 | 10.2 | 24.1 | -4.0
O=C(CCCSc1nc2ccccc2[nH]1)N1CCN(c2ccccc2)CC1 | -1 | -3.8 | 3.5 | 1.8 | -21.9 | -4.3
CCO[C@H]1OC(C(=O)N2CCN(C)CC2)=C[C@@H](C)[C@@H]1CCCO | 0.244 | . | . | . | . | .
CCCCCOC(=O)C1=C(C)NC(=O)NC1c1ccccc1OCC (centres undefined) | -5.67* | -10.5 | -3.2 | 7.7 | 1.7 | 8.6
CCOc1ccccc1C1NC(=O)NC(C)=C1C(=O)OC1CCCCC1 (centres undefined) | -2.32 | -22.1 | -1.8 | 10.5 | -25.0 | 1.2
CCCc1nnc(SCc2ccc(C(=O)OC)o2)n1N | 0.278 | -7.3 | 39.2*[fluorescence artefact?] | 9.9 | 12.7 | -2.7
O=c1nc2n(c3ccc(Br)cc13)CCS2 | 0.544 | -19.8 | -1.7 | 2.9 | -5.7 | 0.1
CCc1nnc(NC(=O)C2COc3ccccc3O2)s1 (centres undefined) | -0.0425 | -11.5 | 7.5 | 11.1 | -29.2 | -2.6
O=S(=O)(Nc1nc2ccccc2s1)c1ccc(Cl)s1 | -5.08* | -13.6 | 1.2 | 8.2 | -12.5 | 1.3
Cc1nn(C(C)c2n[nH]c(=S)n2-c2cccc(Cl)c2)c(C)c1[N+](=O)[O-] (centres undefined) | 0.546 | -6.5 | 4.8 | 4.4 | -6.2 | -0.5
O=S(=O)(NCc1ccccc1)c1ccc(S(=O)(=O)N(Cc2ccccn2)C2CCCC2)cc1 | -4.05* | -2.6 | 0.4 | 14.8 | -6.3 | 0.4
CCCN1C(=O)/C(=C/c2c(NCCCOCC)nc3c(C)cccn3c2=O)SC1=S | -2.5 | -17.2 | -3.5 | 76.0* | -27.7 | -0.1
C=CCSc1ncc(C#N)c(N)n1 | -0.0725 | -7.4 | 4.1 | 7.5 | -17.6 | 4.0
COc1ccccc1OCC(=O)N(Cc1nc(-c2ccccc2)no1)C1CCCCC1 | -8.13* | -14.2 | 2.3 | 5.8 | 10.3 | 6.0
Fc1ccc(-n2nnc(-c3ncc[nH]3)n2)cc1 | -0.0463 | . | . | . | . | .
C=CCn1c2ccccc2c2nnc(SCC(=O)OCN3C(=O)c4ccccc4C3=O)nc21 | 1.03 | -20.1 | -10.4 | 3.5 | 9.1 | 0.9
COC(=O)CCCC1=CC2=CC(=O)C(C)(OC(=O)c3cccs3)C(=O)C2=CN1C1CC1 (centres undefined) | 0.175 | . | . | . | . | .
Cc1nn(Cc2ccc(Cl)cc2Cl)c(C)c1NC(=O)c1ccc(COc2cc(Cl)ccc2Cl)o1 | -5.17* | -7.1 | 5.8 | 2.9 | -37.9 | -4.3
CCCC(=O)Nc1nc2nc(-c3ccccc3)cc(-c3ccccc3)n2n1 | -0.574 | -6.4 | -3.2 | 6.5 | -13.1 | 1.7
Cc1cccc(NC(=O)CSc2nc3ccccc3o2)c1 | -6.94* | -6.6 | -4.3 | 5.4 | 7.8 | 0.4
Cc1cc(=O)[nH]c(SCC(=O)Nc2ccc(Br)cc2)c1C#N | -9.83* | 4.3 | 0.0 | 1.6 | 6.3 | -3.2
Cc1ccc(C(C(=O)NC2CCCC2)N(Cc2cccnc2)C(=O)c2snc(C(N)=O)c2N)o1 (centres undefined) | -0.0707 | -7.4 | 0.8 | 3.0 | -16.9 | 0.2
CCOC(=O)Nc1sc2nc(C)cc(C)c2c1-n1cccc1 | 0.841 | -3.8 | -13.0 | 2.3 | 7.2 | 1.8
O=C(NCc1ccc2c(c1)OCO2)c1ccc2c(c1)S(=O)(=O)c1ccccc1C2=O | -1.19 | . | . | . | . | .
SMILES | Cav3 T inh | PLK1 kinase inh | EphB4 ephrin blk | Rev-RRE block | Plk1 PBD FP | FAK blocker
O=C(Nc1ccc(Cl)cc1)OCc1cn(-c2ccc(Cl)cc2)nn1 | -4.54* | -2.7 | -9.2 | 7.2 | -1.9 | 9.1
O=C(O)c1ccccc1OCCOc1ccccc1C(=O)O | -0.578 | -1.8 | -13.0 | 2.5 | 29.8 | 7.5
CN(C)c1ccc(C(=O)c2ccccc2)cc1 | . | -8.6 | -1.7 | -0.4 | 5.6 | 0.0
COc1ccccc1N1CCN(C(=O)c2ccccc2Oc2ccccc2)CC1 | -4.73* | -13.6 | -9.8 | 2.8 | 11.4 | -3.8
O=C(Oc1cccc(Nc2ncnc3ccccc23)c1)c1ccccc1Cl | -5.4* | -11.9 | -7.9 | 8.5 | 26.8 | 9.2
Cc1nn(Cc2cccc(F)c2)c(C)c1NC(=O)c1c([N+](=O)[O-])c(C)nn1C | 0.0982 | -4.2 | -3.9 | 1.8 | 30.6 | 0.0
COc1cccc(C2C(C#N)=C(N)OC(C(C)(C)C)=C2C#N)c1 (centres undefined) | 0.349 | -13.3 | -6.0 | 9.6 | -0.7 | 2.1
CC(C)=CCc1cc([C@@H]2CC(=O)c3ccc(O)c(CC=C(C)C)c3O2)ccc1O | -2.78 | . | . | . | . | .
CCOc1ccc(C2=NNC(c3cccs3)=Nc3ccc(OC)cc32)cc1OCC | -8.07* | -8.7 | -1.8 | 4.7 | 2.7 | 0.6
O=C(NNC(=O)C1CC(c2cccnc2)=NO1)Nc1cccc(F)c1 (centres undefined) | . | 14.8 | 3.6 | 13.9 | -4.0 | -6.0
CCCSc1nnc(-c2c[nH]c3ccccc23)n1CC | -0.00766 | 59.9* | -1.5 | 10.7 | 1.0 | 6.6
CCCCCCCOc1ccc(OC(=O)c2ccncc2)cc1 | 0.818 | -36.6 | -0.8 | 14.2 | -4.5 | 0.1
CC(=O)c1c(C)nc2ccc(Cl)cn12 | 0.498 | -2.4 | 4.6 | 8.8 | 14.7 | -0.7
CCC(=O)Oc1c(-c2ccccc2)c2nc3ccccc3nc2c2ccccc12 | . | -99.2 | 6.0 | 111.5*[fluorescence artefact?] | 2.8 | 0.4
O=C(c1nn(Cc2ccccc2)c(=O)c2ccccc12)N1CCN(C/C=C/c2ccccc2)CC1 | -6.74* | -3.1 | -4.7 | -0.8 | 2.2 | -0.2
Cc1nnc(SCC(=O)N2CCC(c3noc4ccc(F)cc34)CC2)s1 | 1.05 | -10.8 | -0.2 | 6.1 | 10.9 | -0.9
O=C(Nc1ccc(Br)cn1)C1CCCN1S(=O)(=O)c1ccccc1 (centres undefined) | 0.262 | -9.1 | -1.1 | -2.6 | -25.8 | -1.7
COC(=O)C[C@H]1c2cc(C(F)(F)F)ccc2S(=O)(=O)N1Cc1ccccc1 | -0.776 | . | . | . | . | .
O=C1CN(C(=O)COC(=O)c2cccc(S(=O)(=O)NCc3ccccc3)c2)c2ccccc2N1 | -5.98* | 2.7 | -2.5 | 5.5 | -1.9 | -1.9
Cc1ccccc1-n1c(C)cc(/C=N/NC(=O)c2ccncc2)c1C | 0.853 | -11.3 | 10.3 | -3.1 | -1.7 | 3.0
O=C(Nc1nc2c(s1)CCCC2)C1COc2ccccc2O1 (centres undefined) | -4.88* | -4.4 | 2.1 | 12.1 | 14.2 | 11.8
Cc1ccc(C(=O)Nn2cnc3scc(-c4cccs4)c3c2=O)c(O)c1 | -3.46* | 4.4 | 4.9 | 5.5 | -30.2 | -3.6
Cc1cccc(NC(=O)c2nc[nH]c2C(=O)NCC(=O)OC(C)(C)C)c1 | -0.116 | . | . | . | . | .
O=C(O)c1ccccc1-c1nc2ccccc2c(=O)[nH]1 | 0.0485 | . | . | . | . | .
O=C(COC(=O)C12CC3CC(CC(C3)C1)C2)Nc1ccc(OC(F)F)cc1 | -6.19* | -15.3 | -1.0 | 15.6 | -39.5 | 0.7

Bioassay records: PubChem, several laboratories
